# Screens from PubChem.
# CHRM5 antagonist = antagonists of human muscarinic M5 receptor (CHRM5); inhibition, % at 3 µM; AID 624040; CHO-hM5 cells, Fluo-8 calcium fluorescence, ACh EC80; 0.59% of 360,000 active;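 active = inhibition above a per-plate cutoff, the mean of that plate's test compounds plus 3 SD, cut at about 27% in these data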;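 also: 0% = acetylcholine EC80 with DMSO and 100% = DMSO without agonist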
# M5 PAM = potentiates acetylcholine response at human M5 receptor. P08912. CHO-K1 hM5, Fluo-8 calcium, ACh EC20 PAM; 0% = ACh EC20, 100% = ACh EC100. activation, % at 3 µM. 0.3% of 360,000 active. AID 624038;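 active = activation above the run cutoff, the mean activation of all test compounds plus 3 SD, cut at about 18% in these data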
#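 Probe or stimulus: acetylcholine, EC20 level; Assay system: human M5 receptor in CHO-K1 cells; Schedule: compound preincubation 140 s before EC20 acetylcholine addition; Technique: intracellular calcium via Fluo-8 fluorescence; Dosing: single-point, 3 µM nominal; Read-out basis: percent activation from peak-over-basal fluorescence ratio, scaled EC20-to-EC100 acetylcholine; Repeats: one well per compound, no replicates.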
# M5 ag = CHRM5 agonism in calcium assay. P08912. CHO-K1 hM5 cells, Fluo-8 calcium fluorescence; 0% DMSO wells, 100% maximal acetylcholine response. activation, % at 3 µM. 0.19% of 360,000 active;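 active = activation above the run's mean over test compounds plus 3 SD, cut at about 23% in these data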;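 also: signal is peak over basal fluorescence ratio across the kinetic read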
# M4 PAM = potentiates acetylcholine response at human M4 receptor; P08173; CHO-K1 hM4/Gqi5, Fluo-8 calcium fluorescence, ACh EC20; 0% = ACh EC20, 100% = maximal ACh; activation, % at 3 µM; 0.4% of 360,000 active; AID 624126;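 active = activation above its plate's cutoff, the mean activation of sample wells plus 3 SD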
# Target sequence (P08173 whole entry, looked up): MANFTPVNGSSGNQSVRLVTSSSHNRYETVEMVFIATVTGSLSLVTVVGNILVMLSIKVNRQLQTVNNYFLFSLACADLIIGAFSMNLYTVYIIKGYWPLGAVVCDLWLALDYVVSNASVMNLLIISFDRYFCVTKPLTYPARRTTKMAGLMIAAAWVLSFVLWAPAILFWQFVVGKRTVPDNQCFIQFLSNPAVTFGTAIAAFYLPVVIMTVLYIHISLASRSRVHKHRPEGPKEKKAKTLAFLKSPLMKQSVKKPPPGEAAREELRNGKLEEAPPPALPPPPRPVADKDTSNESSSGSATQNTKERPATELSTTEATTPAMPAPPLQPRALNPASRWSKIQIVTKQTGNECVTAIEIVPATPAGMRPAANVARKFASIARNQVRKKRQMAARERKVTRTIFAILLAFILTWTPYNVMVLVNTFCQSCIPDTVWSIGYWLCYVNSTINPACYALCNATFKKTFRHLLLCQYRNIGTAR
# M4 antag = CHRM4 antagonism in calcium assay; 0.73% of 360,000 active; P08173; inhibition, % at 3 µM; CHO-hM4 cells, ACh EC80, Fluo-8 calcium fluorescence;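 active = inhibition above its plate's cutoff, the mean inhibition of sample wells plus 3 SD, cut at about 27% in these data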;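 also: 0% = acetylcholine EC80 with DMSO and 100% = DMSO without agonist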
# M4 ag = agonists of human muscarinic M4 receptor (CHRM4). CHO-K1 hM4/Gqi5, Fluo-8 calcium fluorescence; vehicle 0%, full acetylcholine response 100%. activation, % at 3 µM. 0.14% of 360,000 active;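 active = activation above the run mean over all test wells plus 3 SD, cut at about 32% in these data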;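 also: peak over basal fluorescence ratio per well then scaled between controls; 0% = DMSO wells and 100% = acetylcholine at EC100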
# * marks the source's active call; other numbers are inactive results. Hits are enriched below; roughly 1.8% of the tested compounds scored in any of these assays.
SMILES,CHRM5 antagonist,M5 PAM,M5 ag,M4 PAM,M4 antag,M4 ag
S=c1[nH]nc(-c2ccncc2)n1/N=C/C=C/c1ccccc1,1,2,19,11,-8,0
C#CC[N+](C)(C)CCCCCCCCCC,-4,-12,-9,-11,6,0
COc1cc(NC(=O)c2cc3ccccc3cc2O)c(OC)cc1Cl,17,-12,5,-13,8,18
Clc1cccc2sc(N3CCOCC3)nc12,-9,26*,-9,10,-19,2
CCCc1c(C(=O)N/N=C(\C)CCc2ccccc2)nnn1-c1nonc1N,-12,-2,-3,15*,-26,2
CCOC(=O)CSc1nc(C)c(CC)c(C)c1C(N)=O,3,1,2,2,3,0
CC1(C(=O)Nc2ccc3c(c2)OCO3)CCN1C(=O)Cc1ccc(-c2ccccc2)cc1 (centres undefined),31*,-15,9,-8,27*,13
CCOC(=O)CNC(=O)Cn1cnc2c(nnn2-c2ccccc2)c1=O,-2,2,1,12,-6,2
CCOc1ccc(NC(=NCc2ccc3c(c2)OCO3)SC2CC(=O)N(c3ccc(OCC)cc3)C2=O)cc1 (centres undefined),-10,19*,-4,8,0,0
CCOC(=O)/C(=C/C=C1\Sc2cc(C)c(C)cc2N1CC)C(C)=O,11,0,12,-4,11,24
CCn1ccnc1CN1CCN(CCC(C)C)C(CCO)C1 (centres undefined),3,-3,-1,-1,1,1
CC(C)NC(=O)c1ccc(CN2CCC(Cc3ccccc3)CC2)cc1,6,-24,-23,-16,67*,1
CCNC(=O)NC(=O)C(C)OC(=O)CNS(=O)(=O)c1c(Cl)cc(Br)cc1Cl (centres undefined),13,-3,-3,0,-1,1
Cc1cc(C)c(OCCOCCN2CCNCC2)c(C)c1,-3,45*,-8,2,-22,2
CCN(CC1CCCO1)C(=O)CCc1nnc(CCc2ccccc2OC)o1 (centres undefined),-2,-1,-3,0,-1,1
CN(C(=O)c1ccccn1)C1(C(=O)NC2CCCCC2)CCCCC1,6,17,-9,-2,-4,-1
Cc1nnc(SCC(=O)N2N=C(c3ccc(Cl)cc3)CC2c2ccco2)[nH]c1=O (centres undefined),2,4,-2,23*,-12,4
CC(O)[C@@H](NC(=O)C1CCC(CNC(=O)[C@H](Cc2ccccc2)NC(=O)OC(C)(C)C)CC1)C(=O)O (some centres undefined),8,-6,-4,16*,-9,0
CCCn1c(NC(=O)CN2C(=O)NC3(CCCC3)C2=O)nc2ccccc21,-3,-2,-1,23*,-28,3
CC[n+]1c(/C=C2\Sc3ccccc3N2C)ccc2cccc(C)c21,38*,-14,3,-9,26,8
Cc1nc2nc(-c3ccccc3)cn2nc1C,-9,0,2,18*,-17,1
COc1ccc(CC(N)c2csc(Nc3nncc4ccccc34)n2)cc1 (centres undefined),8,2,7,-4,5,24
CCCCc1ccc(/C=C2/C(=O)ON=C2c2ccccc2)s1,-10,11,0,27*,-8,2
C#CCN(C)CC/C=C1\c2ccccc2CSc2ccccc21,37*,-41,-15,-15,32*,-2
O=S(=O)(/N=C(/Nc1cccnc1)c1ccccc1)c1ccc(F)cc1F,5,6,-3,2,10,0
SMILES,CHRM5 antagonist,M5 PAM,M5 ag,M4 PAM,M4 antag,M4 ag
COc1ccc(CNC(=O)CC[C@H]2O[C@@H](n3cnc4c(NC(=O)c5ccccc5)ncnc43)[C@H](O)[C@@H]2O)cc1,-7,4,2,3,-10,1
COc1cc(/C=C(/C#N)c2ccc(F)cc2)ccc1Oc1ccc([N+](=O)[O-])cn1,35*,-21,-4,-12,15,8
CC(=O)N(C1=C(Cl)C(=O)c2ccccc2C1=O)C1CCCCC1,10,13,10,-13,44*,11
Cc1ccc(S(=O)(=O)N2CCCC2)cc1C(=O)NC1CCCCC1,-2,5,-3,-1,-1,1
Cc1c(Cl)cccc1NC(=O)COC(=O)Cn1cnc2c1c(=O)n(C)c(=O)n2C,13,-3,-4,3,2,1
Cc1cccc(NC(=O)CCc2ccccc2)c1C,-18,26*,0,3,-15,0
CC(C)N1CCC(N2CCN(Cc3cc(F)ccc3-n3cccn3)CC2CCO)CC1 (centres undefined),-7,22*,-9,18,-18,1
COc1ccc(C(C#N)=Cc2ccc(N(C)CCC#N)cc2)cc1,28*,-16,3,-7,11,5
CN(C)CC/C=C1/c2ccccc2COc2ccc(CC(=O)O)cc21,7,-11,-2,-3,4,0
Cc1ccn2c(NCc3ccccc3)c(-c3cccc(SC4CCCCC4)c3)nc2c1,13,-11,-6,-8,11,4
O=C(CN1CCCC1c1ccc2c(c1)OCCO2)NC(=O)Nc1ccccc1 (centres undefined),4,5,-3,1,-20,3
Cc1cc(NCCCCCCCNc2cc(C)nc3cc([N+](=O)[O-])ccc23)c2ccc([N+](=O)[O-])cc2n1,18,-19,-11,-10,43*,2
Cc1cccc(-c2nc(CSc3nc4c(c(=O)[nH]3)CCC4)c(C)o2)c1,-2,6,3,20*,-22,-2
CC(C)(C)C(=O)NC(=S)NNC(=O)C(c1ccccc1)c1ccccc1,52*,-34,111*,-43,76*,154*
O=C(CN1C(=O)CCC1=O)Nc1cccc(NC(=O)CN2C(=O)CCC2=O)c1,-2,19*,0,11,-10,1
CCN(c1ccccc1)S(=O)(=O)c1ccc(Cl)c(C(=O)OCC(=O)c2[nH]c(C)c(C(C)=O)c2C)c1,16,-17,-4,-37,28*,5
CCOc1ccc(NS(=O)(=O)c2ccc(NC(=S)NC(=O)CC(C)C)cc2)cc1,20,-3,10,5,9,13
CC1=NN(c2ccccc2)C(c2ccco2)C1 (centres undefined),3,-5,-3,10,1,0
COc1cccc(CNC(=O)C2Cc3cc(S(=O)(=O)N4CCCC4)ccc3N2C(C)=O)c1OC (centres undefined),0,-1,-4,17*,-2,1
Fc1ccc(-n2nnc(-c3cccnc3)n2)cc1,8,3,2,11,-4,1
